Tests used:
[1] = Anticancer activity against human BRCA1-deficient MDA-MB-436 cells after 96 hrs by MTT assay; assay type: functional; conditions: MDA-MB-436, 96 h
Outline: (§1)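 Human breast cancer lines: MCF-7 (wild type) and MDA-MB-436 (naturally carrying BRCA1 mutations, BRCA1-deficient). Cytotoxicity reported as CC50 in μM.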

[2] = molecular target: Poly [ADP-ribose] polymerase 1 (Homo sapiens, UniProt P09874); test: Inhibition of PARP1 (unknown origin)
[3] = tested on: MCF7; test: Anticancer activity against human MCF7 cells after 96 hrs by MTT assay; assay type: functional; conditions: MCF7, 96 h; outline: as §1

Chain of Poly [ADP-ribose] polymerase 1 (P09874 whole entry): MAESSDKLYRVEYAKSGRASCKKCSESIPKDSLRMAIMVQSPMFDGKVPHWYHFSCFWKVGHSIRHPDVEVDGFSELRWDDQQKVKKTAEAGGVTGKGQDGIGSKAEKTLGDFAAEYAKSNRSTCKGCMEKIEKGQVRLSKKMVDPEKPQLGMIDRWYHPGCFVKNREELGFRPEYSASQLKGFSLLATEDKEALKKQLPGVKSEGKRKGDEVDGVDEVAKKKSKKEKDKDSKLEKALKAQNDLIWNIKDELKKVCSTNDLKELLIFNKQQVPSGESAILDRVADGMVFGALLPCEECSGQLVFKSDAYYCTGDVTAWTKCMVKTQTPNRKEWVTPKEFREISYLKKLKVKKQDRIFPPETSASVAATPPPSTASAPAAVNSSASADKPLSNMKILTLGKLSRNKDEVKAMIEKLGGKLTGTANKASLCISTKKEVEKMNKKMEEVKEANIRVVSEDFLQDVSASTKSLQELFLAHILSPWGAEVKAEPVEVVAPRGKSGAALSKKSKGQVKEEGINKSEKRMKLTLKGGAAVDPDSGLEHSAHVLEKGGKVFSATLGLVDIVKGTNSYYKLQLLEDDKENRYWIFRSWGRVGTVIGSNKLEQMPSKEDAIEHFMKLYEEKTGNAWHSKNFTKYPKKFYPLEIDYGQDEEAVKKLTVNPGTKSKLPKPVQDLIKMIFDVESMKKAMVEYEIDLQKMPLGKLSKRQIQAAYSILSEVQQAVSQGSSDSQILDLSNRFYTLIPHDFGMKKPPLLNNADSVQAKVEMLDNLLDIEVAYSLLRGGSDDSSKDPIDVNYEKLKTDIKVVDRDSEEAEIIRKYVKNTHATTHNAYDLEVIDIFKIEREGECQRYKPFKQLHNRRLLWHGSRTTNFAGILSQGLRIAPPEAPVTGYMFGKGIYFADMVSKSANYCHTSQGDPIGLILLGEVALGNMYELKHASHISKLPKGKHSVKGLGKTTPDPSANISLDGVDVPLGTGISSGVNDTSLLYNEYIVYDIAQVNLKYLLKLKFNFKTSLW

Row | Structure (SMILES) | IC50 [2] [µM] | CC50 [1] [µM] | CC50 [3] [µM]
1 | CNCc1ccc(-c2[nH]c3cccc4c3c2C(=O)NNC4=O)cc1 | 2.7 | 11.3 | 83.1
2 | CCCNCc1ccc(-c2[nH]c3cccc4c3c2C(=O)NNC4=O)cc1 |  |  | 101
3 | CC(C)NCc1ccc(-c2[nH]c3cccc4c3c2C(=O)NNC4=O)cc1 | 11.3 | 55.7 | 40.7
4 | CCCCNCc1ccc(-c2[nH]c3cccc4c3c2C(=O)NNC4=O)cc1 | 0.25 | 18.9 | 18
5 | CNCc1ccc(-c2cc3c4c(c[nH]c4c2)C(=O)NNC3=O)cc1 |  |  | 1240
6 | CCCNCc1ccc(-c2cc3c4c(c[nH]c4c2)C(=O)NNC3=O)cc1 | 0.138 | 112 | 5560
7 | CC(C)NCc1ccc(-c2cc3c4c(c[nH]c4c2)C(=O)NNC3=O)cc1 | 0.465 | 105 | 1920
8 | CNCc1ccc(-c2[nH]c3cc(F)cc4c3c2CCNC4=O)cc1 [RUCAPARIB] |  | 3 | 19.5

Now from value to compound, other results behind:

Row | IC50 [2] [µM] | Structure (SMILES) | CC50 [1] [µM] | CC50 [3] [µM]
9 | 0.00664 | CNCc1ccc(-c2[nH]c3cc(F)cc4c3c2C(=O)NNC4=O)cc1 | 56.2 | 65.3
10 | 0.0035 | CCCNCc1ccc(-c2[nH]c3cc(F)cc4c3c2C(=O)NNC4=O)cc1 | 5.45 | 25.9
11 | 0.00242 | CCCCNCc1ccc(-c2[nH]c3cc(F)cc4c3c2C(=O)NNC4=O)cc1 | 114 | 
12 | 0.0354 | CCCCNCc1ccc(-c2cc3c4c(c[nH]c4c2)C(=O)NNC3=O)cc1 | 68.8 | 237
